Test results: ChEMBL document CHEMBL1139924, “The structure-activity relationship of the series of non-peptide small antagonists for p56lck SH2 domain” (Bioorg Med Chem, 2007)
Values belong to the molecule of their own block, whether it stands above or below them. Calls of active or inactive are those of the source. No cut-off for these calls is given here.

Key:
[1] = Inhibition of p56lck SH2 domain by ELISA; design: species or system Homo sapiens
In short: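 Competitive ELISA. Compound plus GST-p56lck SH2 fusion (100 ng/ml) incubated 1 h at room temperature, in duplicate wells. Bound protein detected with rabbit anti-GST, then HRP anti-rabbit and TMB, acid-stopped, A450. Ac-pYEEIE control peptide; IC50 reported.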

Jurkat [2] = experiment: Inhibition of Jurkat cell activation assessed as blocking of T-cell antigen receptor-induced IL-2 expression at 10 uM by luciferase assay; type: functional; details: Homo sapiens
In short: (§1)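 Jurkat T cells (2 × 10⁶) transfected with 2 µg IL-2-luciferase reporter by lipofection. Compounds added 2 h before activation and kept present throughout 16 h stimulation with plate-coated anti-CD3 mAb (5 µg/ml, UCHT1) or […] plus ionomycin (0.5 µg/ml). Cells then washed, lysed and read for luciferase by luminometry. Three independent experiments in duplicate. Cyclosporin A positive control.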

[3] = Partition coefficient, log P of the compound; type: physicochemical; details: octanol/water
In short: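 Shake-flask partition. Compound at 1 mM final in 1-octanol/water with an equal volume of 1-octanol/water added, vortexed 30 min. P is the octanol concentration divided by the aqueous concentration. Three independent experiments in duplicate.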

Jurkat [4] = experiment: Inhibition of Jurkat cell activation assessed as blocking of T-cell antigen receptor-induced IL-2 expression at 30 uM by luciferase assay; type: functional; details: Homo sapiens; in short: as §1

SMILES: O=C(O)/C=C/c1ccc(O)c(O)c1 [CAFFEIC ACID]
IC50 [1]: > 500 µM
inhibition at 10 µM (Jurkat [2]): 2%

SMILES: COC(=O)[C@@H](Cc1ccc(O)c(O)c1)NC(=O)/C=C/c1ccc(OC)c(O)c1
IC50 [1]: > 500 µM
logP [3]: 1.37
inhibition at 10 µM (Jurkat [2]): 5.4%

SMILES: CC(C)(C)OC(=O)[C@@H](Cc1ccc(O)c(O)c1)OC(=O)/C=C/c1ccc(O)c(O)c1
IC50 [1]: 127 µM
logP [3]: 2
inhibition at 10 µM (Jurkat [2]): 80.7%

SMILES: COC(=O)CCCCCNC(=O)[C@@H](Cc1ccc(O)c(O)c1)OC(=O)/C=C/c1ccc(O)c(O)c1
IC50 [1]: > 500 µM
logP [3]: 1.68
inhibition at 10 µM (Jurkat [2]): 29.4%

SMILES: COC(=O)[C@@H](Cc1ccc(OC)c(OC)c1)NC(=O)/C=C/c1ccc(O)c(O)c1
IC50 [1]: > 500 µM
logP [3]: 1.53
inhibition at 10 µM (Jurkat [2]): 9.4%

SMILES: NC(Cc1ccc(O)c(O)c1)C(=O)O (racemic)
IC50 [1]: > 500 µM
inhibition at 10 µM (Jurkat [2]): 0.6%

SMILES: CC(C)OC(=O)[C@@H](Cc1ccc(O)c(O)c1)OC(=O)/C=C/c1ccc(O)c(O)c1
IC50 [1]: 110 µM
logP [3]: 1.83
inhibition at 10 µM (Jurkat [2]): 86.1%

SMILES: CCCOC(=O)[C@@H](Cc1ccc(O)c(O)c1)OC(=O)/C=C/c1ccc(O)c(O)c1
IC50 [1]: 145 µM
logP [3]: 1.52
inhibition at 10 µM (Jurkat [2]): 87.5%

SMILES: COC(=O)[C@@H](Cc1ccc(O)c(O)c1)NC(=O)/C=C/c1ccc(O)c(OC)c1
IC50 [1]: > 500 µM
logP [3]: 1.31
inhibition at 10 µM (Jurkat [2]): 2.2%

SMILES: COC(=O)[C@@H](Cc1ccc(O)c(O)c1)NC(=O)/C=C/c1ccc(OC)c(OC)c1
IC50 [1]: > 500 µM
logP [3]: 1.52
inhibition at 10 µM (Jurkat [2]): 3.5%

These reach a lower IC50 [1]. Values come first.

IC50 [1]: 21 µM
logP [3]: 0.731
SMILES: O=C(/C=C/c1ccc(O)c(O)c1)N[C@@H](Cc1ccc(O)c(O)c1)C(=O)O
inhibition at 10 µM (Jurkat [2]): 11%

IC50 [1]: 13 µM
logP [3]: 0.493
SMILES: O=C(CCc1ccc(O)c(O)c1)N[C@H](Cc1ccc(O)c(O)c1)C(=O)O
inhibition at 10 µM (Jurkat [2]): 0%

IC50 [1]: 71 µM
logP [3]: 1.39
SMILES: COC(=O)[C@@H](Cc1ccc(O)c(O)c1)NC(=O)/C=C/c1ccc(O)c(O)c1
inhibition at 10 µM (Jurkat [2]): 61.6%

IC50 [1]: 15 µM
logP [3]: 0.503
SMILES: O=C(CCc1ccc(O)c(O)c1)O[C@H](Cc1ccc(O)c(O)c1)C(=O)O
inhibition at 10 µM (Jurkat [2]): 7.6%

IC50 [1]: 80 µM
logP [3]: 1.48
SMILES: COC(=O)[C@@H](Cc1ccc(O)c(O)c1)OC(=O)/C=C/c1ccc(O)c(O)c1 [METHYL ROSMARINATE]
Activity (Jurkat [4]): Active
inhibition at 10 µM (Jurkat [2]): 54.7%

IC50 [1]: 19 µM
logP [3]: 0.125
SMILES: COC(=O)[C@@H](Cc1ccc(O)c(O)c1)NC(=O)c1ccc(O)c(O)c1
inhibition at 10 µM (Jurkat [2]): 0.4%

IC50 [1]: 32 µM
logP [3]: 0.344
SMILES: COC(=O)[C@@H](Cc1ccc(O)c(O)c1)NC(=O)CCc1ccc(O)c(O)c1
inhibition at 10 µM (Jurkat [2]): 7.5%

IC50 [1]: 24 µM
logP [3]: 0.834
SMILES: O=C(/C=C/c1ccc(O)c(O)c1)O[C@H](Cc1ccc(O)c(O)c1)C(=O)O [ROSMARINIC ACID]
inhibition at 30 µM (Jurkat [4]): 50%
inhibition at 10 µM (Jurkat [2]): 40.4%

IC50 [1]: 20 µM
logP [3]: 0.758
SMILES: O=C(/C=C/c1ccc(O)c(O)c1)N[C@H](Cc1ccc(O)c(O)c1)C(=O)O
inhibition at 10 µM (Jurkat [2]): 10.3%

IC50 [1]: 91 µM
logP [3]: 1.5
SMILES: CCOC(=O)[C@@H](Cc1ccc(O)c(O)c1)OC(=O)/C=C/c1ccc(O)c(O)c1 [ETHYL ROSMARINATE]
inhibition at 10 µM (Jurkat [2]): 22.7%

IC50 [1]: 21 µM
logP [3]: 0.138
SMILES: COC(=O)[C@@H](Cc1ccc(O)c(O)c1)NC(=O)Cc1ccc(O)c(O)c1
inhibition at 10 µM (Jurkat [2]): 23%
